For 34 compounds, Ki results are on record in ChEMBL document CHEMBL1124626, “Inhibition of 125I-labeled ristocetin binding to Micrococcus luteus cells by the peptides related to bacterial cell wall mucopeptide precursors: quantitative structure-activity relationships” (J Med Chem, 1989).

Peptide text beside a SMILES is read from it.

By Ki is commonly meant a measure of affinity in units of concentration, obtained from inhibition or displacement. A high value points to weaker binding.

Assay [1] deals with Micrococcus luteus. Kind of assay: Inhibition of [125I]ristocetin binding to micrococcus luteus cells. The class given is functional, organism-based. A digest of the protocol: (§1)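 Lyophilized M. luteus cells were boiled in 1% sodium lauryl sulfate, washed with water, and stored at 4 °C. Ristocetin was iodinated with 125I/I2 and purified on CM-cellulose. Duplicate tubes held 50 μg cells, 1 μg labeled antibiotic and varied N-acetyl peptide in sodium citrate buffer, pH 5.1, in 0.2 mL at room temperature. Tubes were centrifuged at 10000g for 10 min and supernatant γ-counted. Ki came from Cheng-Prusoff using the Scatchard Kd.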

Assay [2] has as its system Micrococcus luteus. Kind of assay: Inhibition of [125I]ristocetin binding to micrococcus luteus cell wall (UDP-N-acetylmuramylpentapeptide). It counts as functional, organism-based. An outline of the steps: as §1

In the assay on Micrococcus luteus [1], `CC(=O)N[C@H](C)C(=O)O` returned a Ki of 3200 µM.
Same read-out and setting: the value for `CC(=O)N[C@H](C)C(=O)NCC(=O)O` was 3100 µM; that for `CC(=O)N[C@H](C)C(=O)N[C@H](Cc1ccccc1)C(=O)O` was 8.7 µM.
For the compound `CC(=O)N[C@H](CC(N)=O)C(=O)O`, affinity in the assay with Micrococcus luteus [2] was put at a Ki of 9000 µM.
As to `CC(=O)N[C@H](CC(C)C)C(=O)NCC(=O)O`, the Ki in the assay on Micrococcus luteus [1] turned out to be 11000 µM.
`CC(=O)NCC(=O)N[C@@H](C(=O)O)C(C)C`: the Ki in the assay on Micrococcus luteus [2] was determined as 340 µM.
Same read-out and setting: the value for `CC(=O)NCC(=O)N[C@H](CC(N)=O)C(=O)O` was 720 µM; that for `CC(=O)NCC(=O)N[C@H](CO)C(=O)O` was 540 µM.
The compound `CC(=O)N[C@H](C)C(=O)N[C@H](C)C(=O)O` registered a Ki with Micrococcus luteus [1] of 73 µM.
In turn, `CC(=O)N[C@@H](C(=O)O)C(C)C` had a Ki in the assay with Micrococcus luteus [2] of 3100 µM.
Still for that read-out and setting: the value for `CC[C@@H](C)[C@@H](NC(C)=O)C(=O)O` was 2800 µM.
`CC(=O)N[C@H](C)C(=O)N[C@H](C)C(=O)N[C@H](C)C(=O)O` had an inhibition constant (Ki) with Micrococcus luteus [1] of 42 µM.
As for `CC(=O)NCC(=O)N[C@H](C)C(=O)O`, the affinity in the assay with Micrococcus luteus [2], expressed as Ki, was 130 µM.
Still for that read-out and setting: the value for `CC(=O)NCC(=O)NCC(=O)O` was 4600 µM.
On to `CC(=O)N[C@H](Cc1ccccc1)C(=O)O`, for which the Ki in the assay with Micrococcus luteus [1] came to 100 µM.
Same read-out and setting: the value for `CC(=O)NCC(=O)N[C@H](Cc1ccccc1)C(=O)O` was 9.8 µM.
`CC(=O)N[C@H](CC(C)C)C(=O)NCC(=O)NCC(=O)O`: the affinity in the assay on Micrococcus luteus [2], expressed as Ki, was 1900 µM.
In turn, `CSCC[C@@H](NC(C)=O)C(=O)O` came in with a Ki in the assay with Micrococcus luteus [1] of 2400 µM.
In turn, `CC(=O)N[C@H](CC(C)C)C(=O)O` gave a Ki in the assay with Micrococcus luteus [2] of 2800 µM.
Turning to `CC(=O)N[C@H](Cc1c[nH]c2ccccc12)C(=O)O`, in the assay on Micrococcus luteus [1], the inhibition constant (Ki) amounted to 160 µM.
Still for that read-out and setting: the value for `CC(=O)NCC(=O)N[C@@H](CC(C)C)C(=O)O` was 590 µM.
On to `CC(=O)NC(C(=O)O)c1ccc(O)cc1` (centres undefined), for which, in the assay with Micrococcus luteus [2], the Ki amounted to 4200 µM.
The same measure, in the same setting: the value for `C[C@@H](NC(=O)OCc1ccccc1)C(=O)O` was 5100 µM; that for `CC(=O)N[C@@H](CC(C)C)C(=O)NCC(=O)NCC(=O)O` was 2000 µM.
Consider `CC(=O)N[C@H](CC(C)C)C(=O)N[C@H](CC(C)C)C(=O)O`, for which the inhibition constant Ki in the assay on Micrococcus luteus [1] came out at 4500 µM.
Take `CC(=O)NCC(=O)N[C@@H](C(=O)O)[C@H](C)O`: in the assay on Micrococcus luteus [2], the Ki was determined as 4700 µM.
`CC(=O)N[C@@H](CCCCN)C(=O)N[C@H](C)C(=O)N[C@H](C)C(=O)O` had a Ki with Micrococcus luteus [2] of 16 µM.
In the case of `CC(=O)NCC(=O)N[C@H](CC(=O)O)C(=O)O`, the affinity with Micrococcus luteus [2], expressed as Ki, was 1400 µM.
Still for that read-out and setting: the value for `CC(=O)NCC(=O)NCC(=O)NCC(=O)O` (Ac-Gly-Gly-Gly-OH) was 7100 µM.
`CC(=O)N[C@@H](Cc1ccccc1)C(=O)NCC(=O)NCC(=O)O` (Ac-Phe-Gly-Gly-OH): the affinity in the assay on Micrococcus luteus [1], expressed as Ki, was 1600 µM.
Same read-out and setting: the value for `CC(=O)N1CCC[C@H]1C(=O)NCC(=O)NCC(=O)O` (Ac-Pro-Gly-Gly-OH) was 1600 µM; that for `CC(=O)N[C@@H](Cc1c[nH]c2ccccc12)C(=O)NCC(=O)NCC(=O)O` (Ac-Trp-Gly-Gly-OH) was 1200 µM.
As to `CC(=O)N[C@@H](Cc1ccc(O)cc1)C(=O)NCC(=O)NCC(=O)O` (Ac-Tyr-Gly-Gly-OH), the Ki in the assay on Micrococcus luteus [2] stood at 1300 µM.
The compound `CC(=O)NCC(=O)O` [ACETURIC ACID] registered a Ki with Micrococcus luteus [1] of 29000 µM.
